Values after ≈ are worked out from the molar mass of the structure shown. Active and inactive are the calls of the source. No cut-off for these calls is given here.
Columns and labels:
Staphylococcus aureus [1] = test: Antibacterial activity against Staphylococcus aureus ML145 at 10 ug/ml after 24 hrs by agar dilution method; format: functional; conditions: ML145, 24 h
Summary of the method: (§1)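 Agar dilution MIC. Compound dissolved in sterile 0.2% DMSO, diluted in distilled water and mixed into molten nutrient agar (pH 7.2–7.4) at 5, 10, 25, 50; plate with 0.2% DMSO as control. Gram-positives grown 18 h in nutrient broth, Gram-negatives in peptone water. Stationary-phase suspension set to 0.5 McFarland, diluted 1:100, spot-inoculated at about 10^5 CFU per loopful. Plates held 24 h at 37 °C (up to 72 h if needed). MIC is the lowest level with no growth.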

Shigella dysenteriae [2] = test: Antibacterial activity against Shigella dysenteriae 7 NCTC 519/66 at 10 ug/ml after 24 hrs by agar dilution method; format: functional; conditions: 7 NCTC 519/66, 24 h
Leishmania donovani [3] = test: Antileishmanial activity against Leishmania donovani MHOM/IN/1983/AG83 promastigotes infected BALB/c mouse assessed as reduction in spleen parasite burden at 12.5 mg/kg, ip administered two times per week for 4 weeks relative to control; format: functional; set-up: scale not given: the % may be the effect or the level left; conditions: route intraperitoneal
Summary of the method: (§2)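 BALB/c mice (4-6 weeks) were infected iv with 2 × 10^7 freshly transformed promastigotes. One month later, groups were dosed ip in 0.2% Tween 80 in PBS (0.02 M), twice weekly for one month (8 doses); controls got vehicle only. Mice were killed one month post-treatment and spleen and liver were weighed. Parasite load came from Giemsa impression smears as organ weight (mg) × amastigotes per cell nucleus × 2 × 10^5. Values are mean ± S.E. of 5 mice; unpaired t-test.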

Salmonella typhimurium [4] = test: Antibacterial activity against Salmonella Typhimurium NCTC 74 after 24 hrs by agar dilution method; format: functional, Salmonella enterica subsp. enterica serovar Typhimurium; conditions: Salmonella enterica, NCTC 74, 24 h; summary of the method: as §1
Pseudomonas aeruginosa [5] = test: Antibacterial activity against Pseudomonas aeruginosa ATCC 27853 at 5 ug/ml after 24 hrs by agar dilution method; format: functional, organism-based; summary of the method: as §1
Leishmania donovani [6] = test: Antileishmanial activity against Leishmania donovani MHOM/IN/1983/AG83 promastigotes after 4 hrs by MTT assay; format: functional, organism-based; conditions: MHOM/IN/1983/AG83, 4 h
Summary of the method: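 AG83 promastigotes kept at 22 °C in M199 + 10% FBS. Log-phase cells (2×10^6/ml) exposed 2 h at 22 °C to 1, 3, 5, 7, 10, 15 compound; DMSO at 0.1% final. Cells washed with PBS, incubated 4 h at 22 °C with MTT (2 mg/ml). Formazan dissolved in DMSO and read at 570 nm; % lysis computed, IC50 by linear regression.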

Staphylococcus aureus [7] = test: Antibacterial activity against Staphylococcus aureus ML145 at 5 ug/ml after 24 hrs by agar dilution method; format: functional; conditions: ML145, 24 h; summary of the method: as §1
Salmonella typhimurium [8] = test: Antibacterial activity against Salmonella Typhimurium NCTC 74 at 25 ug/ml after 24 hrs by agar dilution method; format: functional, organism-based; conditions: Salmonella enterica subsp. enterica serovar Typhimurium; summary of the method: as §1
[9] = Down regulation of TNFalpha release Leishmania donovani MHOM/IN/1983/AG83 infected interferon gamma-stimulated golden Syrian hamster peritoneal macrophages; format: functional, cell-based; conditions: Mesocricetus auratus; Macrophage
Vibrio cholerae [10] = test: Antibacterial activity against Vibrio cholerae 569B at 5 ug/ml after 24 hrs by agar dilution method; format: functional, organism-based
Vibrio cholerae [11] = test: Antibacterial activity against Vibrio cholerae 582 at 25 ug/ml after 24 hrs by agar dilution method; format: functional; conditions: Vibrio cholerae, 582, 24 h
Staphylococcus aureus [12] = test: Antibacterial activity against Staphylococcus aureus ML145 at 50 ug/ml after 24 hrs by agar dilution method; format: functional; conditions: ML145, 24 h; summary of the method: as §1
Leishmania donovani [13] = test: Antileishmanial activity against Leishmania donovani MHOM/IN/1983/AG83 promastigotes infected BALB/c mouse assessed as reduction in spleen parasite burden at 5.5 mg/kg, ip administered two times per week for 4 weeks relative to control; format: functional; set-up: scale not given: the % may be the effect or the level left; conditions: route intraperitoneal; summary of the method: as §2
Escherichia coli [14] = test: Antibacterial activity against Escherichia coli ATCC 25938 at 10 ug/ml after 24 hrs by agar dilution method; format: functional, organism-based; summary of the method: as §1
Staphylococcus aureus [15] = test: Antibacterial activity against Staphylococcus aureus ML145 at 25 ug/ml after 24 hrs by agar dilution method; format: functional; conditions: ML145, 24 h; summary of the method: as §1
Pseudomonas aeruginosa [16] = test: Antibacterial activity against Pseudomonas aeruginosa ATCC 27853 at 25 ug/ml after 24 hrs by agar dilution method; format: functional; conditions: ATCC 27853, 24 h; summary of the method: as §1
Escherichia coli [17] = test: Antibacterial activity against Escherichia coli ATCC 25938 at 5 ug/ml after 24 hrs by agar dilution method; format: functional, organism-based; summary of the method: as §1
Shigella dysenteriae [18] = test: Antibacterial activity against Shigella dysenteriae 6 NCTC 100/54 at 10 ug/ml after 24 hrs by agar dilution method; format: functional, organism-based
Proteus mirabilis [19] = test: Antibacterial activity against Proteus mirabilis 7 at 5 ug/ml after 24 hrs by agar dilution method; format: functional, organism-based; summary of the method: as §1
Shigella dysenteriae [20] = test: Antibacterial activity against Shigella dysenteriae 7 NCTC 519/66 at 25 ug/ml after 24 hrs by agar dilution method; format: functional; conditions: 7 NCTC 519/66, 24 h
Vibrio cholerae [21] = test: Antibacterial activity against Vibrio cholerae 569B at 50 ug/ml after 24 hrs by agar dilution method; format: functional
Leishmania donovani [22] = test: Antileishmanial activity against Leishmania donovani MHOM/IN/1983/AG83 promastigotes assessed as induction of membrane blebbing at 2 ug/ml after 2 hrs by transmission electron microscopy; format: functional, organism-based
Summary of the method: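 Log-phase promastigotes, grown at 22 °C in M199 with 10% FBS, were exposed for 2 h to the compound; controls received 0.1% DMSO alone. Cells were then sectioned, stained on copper grids with uranyl acetate and lead acetate for 10-15 min each, and examined by TEM for ultrastructural changes.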

Leishmania donovani [23] = test: Antileishmanial activity against Leishmania donovani MHOM/IN/1983/AG83 promastigotes infected BALB/c mouse assessed as liver weight at 12.5 mg/kg, ip administered two times per week for 4 weeks; format: functional; conditions: route intraperitoneal; summary of the method: as §2
Leishmania donovani [24] = test: Antileishmanial activity against Leishmania donovani MHOM/IN/1983/AG83 promastigotes assessed as induction of chromatin condensation at 11.5 ug/ml after 2 hrs by transmission electron microscopy; format: functional, organism-based
Escherichia coli [25] = test: Antibacterial activity against Escherichia coli K-12 Row at 5 ug/ml after 24 hrs by agar dilution method; format: functional, organism-based; summary of the method: as §1
Pseudomonas aeruginosa [26] = test: Antibacterial activity against Pseudomonas aeruginosa ATCC 27853 at 50 ug/ml after 24 hrs by agar dilution method; format: functional; conditions: ATCC 27853, 24 h; summary of the method: as §1
Vibrio cholerae [27] = test: Antibacterial activity against Vibrio cholerae 582 after 24 hrs by agar dilution method; format: functional; conditions: Vibrio cholerae, 582, 24 h
Mus musculus = test: Toxicity in BALB/c mouse assessed as effect on serum glutamate oxaloacetate transaminase levels at 12.5 mg/kg, ip administered two times per week for 4 weeks; format: organism-based; set-up: dose 12.5 mg/kg, route intraperitoneal; conditions: in vivo, 672 h
Summary of the method: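 Normal BALB/c mice were dosed ip twice per week for 4 weeks. Blood was collected one month after treatment, and serum SGPT and SGOT (IU/l) and blood urea (mg/dl) were measured with commercial kits and compared with untreated normal mice.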

Proteus mirabilis [28] = test: Antibacterial activity against Proteus mirabilis 7 at 10 ug/ml after 24 hrs by agar dilution method; format: functional, organism-based; summary of the method: as §1
[29] = Toxicity against golden Syrian hamster peritoneal macrophages; format: cell-based, Mesocricetus auratus; conditions: macrophage
Leishmania donovani [30] = test: Antileishmanial activity against Leishmania donovani MHOM/IN/1983/AG83 promastigotes assessed as induction of chromatin condensation at 2 ug/ml after 2 hrs by transmission electron microscopy; format: functional, organism-based
Staphylococcus aureus [31] = test: Antibacterial activity against Staphylococcus aureus ML6 at 5 ug/ml after 24 hrs by agar dilution method; format: functional, organism-based; summary of the method: as §1

**Q.** For `Clc1ccc(OCOc2ccc(Cl)c3cccnc23)c2ncccc12`, which inhibition at 10 µg/mL (Staphylococcus aureus [1]) is on record?
**A.** The inhibition at 10 µg/mL was 100%.

**Q.** What about the inhibition at 10 µg/mL (Shigella dysenteriae [2]) of the same compound?
**A.** Its inhibition at 10 µg/mL is 100%.

**Q.** And the Activity (Leishmania donovani [3])?
**A.** Its Activity is 95%.

**Q.** What about the MIC (Salmonella typhimurium [4]) of the same compound?
**A.** The MIC was 50 µg/mL (≈ 135 µM).

**Q.** What about the Activity (Pseudomonas aeruginosa [5]) of the same compound?
**A.** Its Activity is “inactive”.

**Q.** And the IC50 (Leishmania donovani [6])?
**A.** Its IC50 is 2 µg/mL (≈ 5.39 µM).

**Q.** And the inhibition at 5 µg/mL (Staphylococcus aureus [7])?
**A.** The inhibition at 5 µg/mL was 100%.

**Q.** And the Activity (Salmonella typhimurium [8])?
**A.** The Activity was “inactive”.

**Q.** And the Activity [9]?
**A.** Its Activity is “Active”.

**Q.** And the Activity (Vibrio cholerae [10])?
**A.** The Activity was “inactive”.

**Q.** And the inhibition at 25 µg/mL (Vibrio cholerae [11])?
**A.** Its inhibition at 25 µg/mL is 100%.

**Q.** What about the inhibition at 50 µg/mL (Staphylococcus aureus [12]) of the same compound?
**A.** Its inhibition at 50 µg/mL is 100%.

**Q.** What about the Activity (Leishmania donovani [13]) of the same compound?
**A.** Its Activity is 75%.

**Q.** And the Activity (Escherichia coli [14])?
**A.** Its Activity is “inactive”.

**Q.** What about the inhibition at 25 µg/mL (Staphylococcus aureus [15]) of the same compound?
**A.** The inhibition at 25 µg/mL was 100%.

**Q.** And the inhibition at 25 µg/mL (Pseudomonas aeruginosa [16])?
**A.** The inhibition at 25 µg/mL was 100%.

**Q.** And the Activity (Escherichia coli [17])?
**A.** Its Activity is “inactive”.

**Q.** And the Activity (Shigella dysenteriae [18])?
**A.** Its Activity is “inactive”.

**Q.** And the Activity (Proteus mirabilis [19])?
**A.** The Activity was “inactive”.

**Q.** What about the inhibition at 25 µg/mL (Shigella dysenteriae [20]) of the same compound?
**A.** The inhibition at 25 µg/mL was 100%.

**Q.** And the inhibition at 50 µg/mL (Vibrio cholerae [21])?
**A.** The inhibition at 50 µg/mL was 100%.

**Q.** And the Activity (Leishmania donovani [22])?
**A.** The Activity was “Active”.

**Q.** And the Activity (Leishmania donovani [23])?
**A.** The Activity was 900 mg.

**Q.** What about the Activity (Leishmania donovani [24]) of the same compound?
**A.** Its Activity is “Active”.

**Q.** What about the Activity (Escherichia coli [25]) of the same compound?
**A.** The Activity was “inactive”.

**Q.** And the inhibition at 50 µg/mL (Pseudomonas aeruginosa [26])?
**A.** Its inhibition at 50 µg/mL is 100%.

**Q.** What about the MIC (Vibrio cholerae [27]) of the same compound?
**A.** The MIC was 5 µg/mL (≈ 13.5 µM).

**Q.** And the Activity (Mus musculus)?
**A.** The Activity was “Non-toxic”.

**Q.** And the Activity (Proteus mirabilis [28])?
**A.** Its Activity is “inactive”.

**Q.** And the Activity [29]?
**A.** Its Activity is over 80 µg/mL.

**Q.** And the Activity (Leishmania donovani [30])?
**A.** Its Activity is “Active”.

**Q.** What about the Activity (Staphylococcus aureus [31]) of the same compound?
**A.** The Activity was “inactive”.

— ChEMBL document CHEMBL1153864, “Phase transfer catalyzed synthesis of bis-quinolines: antileishmanial activity in experimental visceral leishmaniasis and in vitro antibacterial evaluation” (Eur J Med Chem, 2009)
